From ChEMBL document CHEMBL1817574, “Development of novel conformation-constrained cytotoxic derivatives of cheliensisin A by embedment of small heterocycles” (Eur J Med Chem, 2011)

Experiments:
[1] = test system: HL-60; assay: Cytotoxicity against human HL60 cells after 48 hrs by MTT assay; format: functional, cell-based; settings: HL-60, 48 h
In short: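 Log-phase HL-60 cells were seeded at 1.25 × 10⁵ cells/mL and treated in four replicates across various concentrations for 48 h. MTT (5 mg/mL solution) was then added and incubated a further 4 h. The wells were then solubilised with 10% SDS–5% isobutanol–0.012 mol/L HCl before the colorimetric read-out.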

[2] = test system: SMMC-7721; assay: Cytotoxicity against human SMMC7721 cells after 48 hrs by MTT assay; format: functional, cell-based; settings: SMMC-7721, 48 h
[3] = test system: SK-BR-3; assay: Cytotoxicity against human SKBR3 cells after 48 hrs by MTT assay; format: functional, cell-based; settings: SK-BR-3, 48 h
[4] = test system: A549; assay: Cytotoxicity against human A549 cells after 48 hrs by MTT assay; format: functional, cell-based; settings: A549, 48 h
[5] = test system: PANC-1; assay: Cytotoxicity against human PANC1 cells after 48 hrs by MTT assay; format: functional, cell-based; settings: PANC-1, 48 h
[6] = Chemical stability of the compound in 0.1 M phosphate buffer at pH 7.0 at 0.1 mg/mL after 12 hrs by HPLC analysis; format: physicochemical; settings: pH 7, 12 h
[7] = test system: HL-60; assay: Ratio IC50 for cheliensisin A to compound for human HL60 cells after 48 hrs by MTT assay; format: functional

SMILES | IC50 [1] | IC50 [2] | IC50 [3] | IC50 [4] | IC50 [5] | Stability [6] | Ratio IC50 [7]
CC(=O)O[C@H]1C=CC(=O)O[C@@H]1[C@H]1N=C(c2ccccc2)O[C@@H]1c1ccccc1 | > 40 µM | > 40 µM | > 40 µM | > 40 µM | > 40 µM |  | 
CC(=O)O[C@H]1C=CC(=O)O[C@@H]1[C@@H]1N=C(c2ccccc2)O[C@@H]1c1ccccc1 | 4.3 µM | 17.7 µM | 3.65 µM | 18.3 µM | 12.8 µM |  | 
CC(=O)O[C@H]1C=CC(=O)O[C@@H]1[C@H]1N=C(Cc2ccccc2)O[C@@H]1c1ccccc1 | 17.8 µM | > 40 µM | 35.2 µM | > 40 µM | > 40 µM |  | 
C/C=C/C1=N[C@@H]([C@H]2OC(=O)C=C[C@@H]2OC(C)=O)[C@@H](c2ccccc2)O1 | 1.26 µM | 14.5 µM | 2.22 µM | 30.7 µM | 3.87 µM |  | 
C/C=C\C1=N[C@H]([C@H]2OC(=O)C=C[C@@H]2OC(C)=O)[C@@H](c2ccccc2)O1 | 4.59 µM | 27 µM | > 40 µM | > 40 µM | 23 µM |  | 
C/C=C/C1=N[C@H]([C@H]2OC(=O)C=C[C@@H]2OC(C)=O)[C@@H](c2ccccc2)O1 | 6.93 µM | > 40 µM | 18 µM | > 40 µM | 24.4 µM |  | 
CC(=O)O[C@H]1C=CC(=O)O[C@@H]1[C@@H]1N=C(/C=C/c2ccccc2)O[C@@H]1c1ccccc1 | 0.48 µM | 21 µM | 4.03 µM | 18.9 µM | 4.1 µM | Stable | 4
CC(=O)O[C@H]1C=CC(=O)O[C@@H]1[C@H]1N=C(/C=C/c2ccccc2)O[C@@H]1c1ccccc1 | 4.05 µM | 24 µM | 23.1 µM | 21.9 µM | 21.1 µM |  | 
CC(=O)O[C@H]1C=CC(=O)O[C@@H]1[C@H]1N=C(C)O[C@@H]1c1ccccc1 | 2.52 µM | 16.3 µM | 7.26 µM | > 40 µM | 16.6 µM |  | 
CC(=O)O[C@H]1C=CC(=O)O[C@@H]1[C@H]1N=C(C(=O)c2ccccc2)O[C@@H]1c1ccccc1 | > 40 µM | > 40 µM | > 40 µM | > 40 µM | > 40 µM |  | 
CC(=O)O[C@H]1C=CC(=O)O[C@@H]1c1nc(/C=C/c2ccccc2)oc1-c1ccccc1 | 5.89 µM | 24.6 µM | 7.36 µM | 24.8 µM | 7.22 µM | Stable | 
C/C=C\c1nc([C@H]2OC(=O)C=C[C@@H]2OC(C)=O)c(-c2ccccc2)o1 | > 40 µM | > 40 µM | > 40 µM | > 40 µM | > 40 µM |  | 
CC(=O)O[C@H]1C=CC(=O)O[C@@H]1c1nc(-c2ccccc2)oc1-c1ccccc1 | 2.59 µM | 15.7 µM | 12 µM | 14.7 µM | 13.9 µM |  | 
CC(=O)O[C@H]1C=CC(=O)O[C@@H]1[C@H](NC(=O)c1ccccc1)[C@H](O)c1ccccc1 | > 40 µM | > 40 µM | > 40 µM | > 40 µM | > 40 µM |  | 
CC(=O)O[C@H]1C=CC(=O)O[C@@H]1[C@@H](NC(=O)Cc1ccccc1)[C@H](O)c1ccccc1 | 5.19 µM | > 40 µM | 38.8 µM | > 40 µM | > 40 µM |  | 
CC(=O)O[C@H]1C=CC(=O)O[C@@H]1[C@@H](NC(=O)/C=C/c1ccccc1)[C@H](O)c1ccccc1 | > 40 µM | > 40 µM | > 40 µM | > 40 µM | > 40 µM |  | 
CC(=O)O[C@H]1C=CC(=O)O[C@@H]1/C=C/c1ccccc1 | 2.68 µM | 29 µM | 4.63 µM | 38.8 µM | 7.95 µM | Stable | 
CC(=O)O[C@H]1C=CC(=O)O[C@@H]1[C@@H](O)[C@@H](Nc1ccccc1)c1ccccc1 | > 40 µM | > 40 µM | > 40 µM | > 40 µM | > 40 µM |  | 
CC(=O)O[C@H]1C=CC(=O)O[C@@H]1[C@@H](O)[C@H](O)c1ccccc1 | > 40 µM | > 40 µM | > 40 µM | > 40 µM | > 40 µM |  | 
CC(=O)O[C@H]1C=CC(=O)O[C@H]1[C@H]1OC(C)(C)O[C@@H]1c1ccccc1 | > 40 µM | > 40 µM | > 40 µM | > 40 µM | > 40 µM |  | 
CC(=O)O[C@H]1C=CC(=O)O[C@H]1[C@H]1OC(=O)O[C@@H]1c1ccccc1 | > 40 µM | > 40 µM | > 40 µM | > 40 µM | > 40 µM |  | 
CC(=O)O[C@H]1C=CC(=O)O[C@H]1[C@H]1O[C@@H]1c1ccccc1 [CHELIENSISIN A] | 1.97 µM | 4.7 µM | 20.3 µM | 5.99 µM | 25.7 µM | Stable | 
